Data set [1] deals with L929. In words: Antiinflammatory activity against mouse L929 cells assessed as inhibition of LPS-induced TNFalpha production at 15.625 uM after 48 hrs. It counts as functional. Conditions: L929, 48 h. The method in brief:
(§1)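 Mouse L929 fibroblasts were stimulated with lipopolysaccharide and exposed to compounds at 15.62 µM and 125 µM. TNFα was quantified in culture supernatants in pg/mL and expressed as percent decrease versus stimulated cells. Thalidomide served as the reference control.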

Data set [2] has as its system L929. The experiment in a line: Antiinflammatory activity against mouse L929 cells assessed as inhibition of LPS-induced TNFalpha production at 125 uM after 48 hrs. It counts as functional. Particulars: L929, 48 h. In a few lines:
as §1

Data set [3] relates to Mus musculus. The experiment in a line: Antinociceptive effect in mouse assessed as inhibition of acetic acid-induced abdominal constriction at 100 uM/kg, po. It is filed as functional, Abdomen.
Data set [4] deals with Mycobacterium leprae. The experiment in a line: Antimycobacterial activity against Mycobacterium leprae inoculated in mouse model assessed as mean number of bacilli at 200 mg/kg, po 5 days/week for 4 weeks (reference value: 3.56 x 10^6 cells). It counts as functional.
In data set [5] the test system is L929. The experiment in a line: Antiinflammatory activity against mouse L929 cells assessed as inhibition of LPS-induced TNFalpha production after 48 hrs. It is filed as functional, cell-based. In a few lines:
as §1

Data set [6] is described as follows: Cytotoxicity against mouse L929 cells assessed as cell viability up to 150 uM. It is filed as cell-based. Particulars: read-out: Activity.
In data set [7] the test system is Salmonella typhimurium. The experiment in a line: Genotoxicity in Salmonella typhimurium TA102 assessed as mutagenic index at 32 umol/plate. It is filed as toxicity, organism-based. Conditions: salmonella enterica subsp. enterica serovar typhimurium.
Data set [8] concerns Salmonella typhimurium. The experiment in a line: Genotoxicity in Salmonella typhimurium TA100 assessed as mutagenic index at 2 umol/plate in presence of S9 liver extract. It is filed as toxicity, organism-based, Liver S9 fraction. Conditions: salmonella enterica subsp. enterica serovar typhimurium.
Data set [9] concerns Salmonella typhimurium. In words: Genotoxicity in Salmonella typhimurium TA100 assessed as mutagenic index at 8 umol/plate in presence of S9 liver extract. It counts as toxicity, organism-based, Liver S9 fraction. Particulars: salmonella enterica subsp. enterica serovar typhimurium.
Data set [10] deals with Salmonella typhimurium. The experiment in a line: Genotoxicity in Salmonella typhimurium TA102 assessed as mutagenic index at 2 umol/plate. It counts as toxicity, organism-based. Particulars: salmonella enterica subsp. enterica serovar typhimurium.
For data set [11], the system named is Salmonella typhimurium. In words: Genotoxicity in Salmonella typhimurium TA100 assessed as mutagenic index at 2 umol/plate. It counts as toxicity, organism-based. Particulars: salmonella enterica subsp. enterica serovar typhimurium.
Data set [12] relates to Salmonella typhimurium. The experiment in a line: Genotoxicity in Salmonella typhimurium TA100 assessed as mutagenic index at 32 umol/plate. It counts as toxicity, organism-based. Conditions: salmonella enterica subsp. enterica serovar typhimurium.
The test system of data set [13] is Salmonella typhimurium. The experiment in a line: Genotoxicity in Salmonella typhimurium TA102 assessed as mutagenic index at 8 umol/plate in presence of S9 liver extract. It counts as toxicity, organism-based, Liver S9 fraction. Conditions: salmonella enterica subsp. enterica serovar typhimurium.
Data set [14] has as its system Salmonella typhimurium. In words: Genotoxicity in Salmonella typhimurium TA100 assessed as mutagenic index at 32 umol/plate in presence of S9 liver extract. Conditions: salmonella enterica subsp. enterica serovar typhimurium. It is filed as toxicity, organism-based, Liver S9 fraction.
Data set [15] concerns Salmonella typhimurium. In words: Genotoxicity in Salmonella typhimurium TA102 assessed as mutagenic index at 32 umol/plate in presence of S9 liver extract. It counts as toxicity, organism-based, Liver S9 fraction. Particulars: salmonella enterica subsp. enterica serovar typhimurium.
Data set [16] deals with Salmonella typhimurium. The experiment in a line: Genotoxicity in Salmonella typhimurium TA100 assessed as mutagenic index at 16 umol/plate in presence of S9 liver extract. It is filed as toxicity, organism-based, Liver S9 fraction. Particulars: salmonella enterica subsp. enterica serovar typhimurium.
Data set [17] has as its system Salmonella typhimurium. In words: Genotoxicity in Salmonella typhimurium TA100 assessed as mutagenic index at 4 umol/plate in presence of S9 liver extract. It is filed as toxicity, organism-based, Liver S9 fraction. Conditions: salmonella enterica subsp. enterica serovar typhimurium.
The subject of data set [18] is Salmonella typhimurium. In words: Genotoxicity in Salmonella typhimurium TA102 assessed as mutagenic index at 4 umol/plate. It is filed as toxicity, organism-based. Particulars: salmonella enterica subsp. enterica serovar typhimurium.
Data set [19] deals with Salmonella typhimurium. In words: Genotoxicity in Salmonella typhimurium TA100 assessed as mutagenic index at 16 umol/plate. It counts as toxicity, organism-based. Conditions: salmonella enterica subsp. enterica serovar typhimurium.
The subject of data set [20] is Salmonella typhimurium. The experiment in a line: Genotoxicity in Salmonella typhimurium TA100 assessed as mutagenic index at 4 umol/plate. It counts as toxicity, organism-based. Conditions: salmonella enterica subsp. enterica serovar typhimurium.
In data set [21] the test system is Salmonella typhimurium. The experiment in a line: Genotoxicity in Salmonella typhimurium TA102 assessed as mutagenic index at 16 umol/plate in presence of S9 liver extract. It is filed as toxicity, organism-based, Liver S9 fraction. Particulars: salmonella enterica subsp. enterica serovar typhimurium.
The subject of data set [22] is Salmonella typhimurium. The experiment in a line: Genotoxicity in Salmonella typhimurium TA102 assessed as mutagenic index at 2 umol/plate in presence of S9 liver extract. Conditions: salmonella enterica subsp. enterica serovar typhimurium. It counts as toxicity, organism-based, Liver S9 fraction.
Data set [23] concerns Salmonella typhimurium. The experiment in a line: Genotoxicity in Salmonella typhimurium TA102 assessed as mutagenic index at 8 umol/plate. It is filed as toxicity, organism-based. Conditions: salmonella enterica subsp. enterica serovar typhimurium.
Data set [24] concerns Salmonella typhimurium. In words: Genotoxicity in Salmonella typhimurium TA100 assessed as mutagenic index at 8 umol/plate. It is filed as toxicity, organism-based. Particulars: salmonella enterica subsp. enterica serovar typhimurium.
Data set [25] has as its system Salmonella typhimurium. In words: Genotoxicity in Salmonella typhimurium TA102 assessed as mutagenic index at 16 umol/plate. It is filed as toxicity, organism-based. Conditions: salmonella enterica subsp. enterica serovar typhimurium.
In data set [26] the test system is Salmonella typhimurium. The experiment in a line: Genotoxicity in Salmonella typhimurium TA102 assessed as mutagenic index at 4 umol/plate in presence of S9 liver extract. It counts as toxicity, organism-based, Liver S9 fraction. Conditions: salmonella enterica subsp. enterica serovar typhimurium.
Data set [27] concerns Salmonella typhimurium. In words: Genotoxicity in Salmonella typhimurium TA102 at 3 ug/plate assessed as number of revertants per plate (reference value: 301 +/- 5.2 no unit). It counts as toxicity, organism-based. Particulars: salmonella enterica subsp. enterica serovar typhimurium.
Data set [28] deals with Salmonella typhimurium. In words: Genotoxicity in Salmonella typhimurium TA100 at 1.25 ug/plate assessed as number of revertants per plate in presence of S9 liver extract (reference value: 128.9 +/- 7.3 no unit). It is filed as toxicity, organism-based, Liver S9 fraction. Particulars: salmonella enterica subsp. enterica serovar typhimurium.

With `O=C1CCC(N2C(=O)c3ccccc3C2=O)C(=O)N1` (stereo not drawn) [THALIDOMIDE], in data set [1], the inhibition at 15.625 µM amounted to 35.4%. In [2], the inhibition at 125 µM worked out at 42.8%. Also, the “inhibition (INH)” value in [3] is given as 42.2%. Further, the Activity in [4] stood at 4600000.

For `O=C1c2ccccc2C(=O)N1c1ccc(S(=O)(=O)Nc2ccccn2)cc1`, the inhibition at 15.625 µM in [1] came out at 26.5%. For the same compound, in data set [5], the inhibition result is “Dose-dependent effect”. Further, in data set [2], the inhibition at 125 µM is 66.6%. For the same compound, the “inhibition (INH)” value in data set [3] was found to be 49.8%. Moreover, the viability in data set [6] was more than 90%.

As for `Cc1ccnc(NS(=O)(=O)c2ccc(N3C(=O)c4ccccc4C3=O)cc2)n1`, the Activity in [7] is 1.4; in [8], 1.08; in data set [9], 1.33; in data set [10], 1.08; in [11], 1.07; in [12], 1.59. Further, the Activity in data set [13] came out at 1.24; in data set [14], 1.59; in data set [15], 1.38; in [16] it was 1.64; in data set [17], 1.21; in data set [18], 1.22. The Activity in [19] came to 1.61; in data set [20] it was 1.19; in [21] it was 1.31; in data set [22], 1.07; in [23], 1.26; in data set [24], 1.33. For the same compound, the Activity stood at 1.36 in data set [25], 2500000 in data set [4] and 1.17 in data set [26]. Further, the inhibition at 15.625 µM in data set [1] is 86.3%. Further, the inhibition entry in [5] is “Dose-dependent effect”. In addition, the inhibition at 125 µM in data set [2] was determined as 87.8%. Besides, the “inhibition (INH)” value in data set [3] was determined as 34.15%. For the same compound, the viability in [6] was more than 90%.

For `COc1cccc2c1C(=O)c1c(O)c3c(c(O)c1C2=O)C[C@@](O)(C(C)=O)C[C@@H]3O[C@H]1C[C@H](N)[C@H](O)[C@H](C)O1` [DAUNORUBICIN], the Activity in data set [27] was 902.

With `Nc1ccc(NS(=O)(=O)c2ccc(N3C(=O)c4ccccc4C3=O)cc2)cc1`, in [1], the inhibition at 15.625 µM was 28.8%. For the same compound, in data set [5], the inhibition result is “Dose-dependent effect”. In addition, the inhibition at 125 µM in [2] came to 40.6%. Besides, in [3], the “inhibition (INH)” value stood at 35.2%. For the same compound, the viability in [6] was more than 90%.

Turning to `N=C(N)NS(=O)(=O)c1ccc(N2C(=O)c3ccccc3C2=O)cc1`, the inhibition at 15.625 µM in data set [1] was found to be 0%. The inhibition entry in data set [5] is “Dose-dependent effect”. The inhibition at 125 µM in [2] amounted to 7.24%. The “inhibition (INH)” value in [3] was determined as 29.63%. Also, the viability in [6] was more than 90%.

With `Nc1ccc2cc3ccccc3cc2c1` [2-AMINOANTHRACENE], in data set [28], the Activity was found to be 2540.

For `Cc1cc(C)nc(NS(=O)(=O)c2ccc(N3C(=O)c4ccccc4C3=O)cc2)n1`, in [1], the inhibition at 15.625 µM stood at 53.9%. The inhibition entry in data set [5] is “Dose-dependent effect”. The inhibition at 125 µM in [2] was 81.3%. Further, the “inhibition (INH)” value in data set [3] worked out at 27.37%. Moreover, the viability in data set [6] is more than 90%.

In the case of `O=C1c2ccccc2C(=O)N1c1ccc(S(=O)(=O)Nc2ncccn2)cc1`, the inhibition at 15.625 µM in data set [1] was 33.7%. Moreover, the inhibition entry in [5] was “Dose-dependent effect”. Further, in data set [2], the inhibition at 125 µM came out at 79.3%. The “inhibition (INH)” value in [3] was 39.1%. Also, the viability in data set [6] is more than 90%.

Take `Cc1c(N(C)CS(=O)(=O)O)c(=O)n(-c2ccccc2)n1C` [METAMIZOLE]: the “inhibition (INH)” value in data set [3] was found to be 33.5%.

For `COc1cnc(NS(=O)(=O)c2ccc(N3C(=O)c4ccccc4C3=O)cc2)nc1`, in data set [1], the inhibition at 15.625 µM turned out to be 73.5%. In addition, in data set [5], the inhibition result is “Dose-dependent effect”. In data set [2], the inhibition at 125 µM is 80.8%. Further, the “inhibition (INH)” value in [3] is on record as 27.57%. Moreover, the viability in [6] is more than 90%.

For the compound `NS(=O)(=O)c1ccc(N2C(=O)c3ccccc3C2=O)cc1`, the inhibition at 15.625 µM in [1] was 53%. Further, in data set [5], the inhibition result was “Dose-dependent effect”. The inhibition at 125 µM in data set [2] worked out at 70.7%. Also, the “inhibition (INH)” value in [3] turned out to be 26.75%. Besides, the viability in data set [6] is more than 90%.

As to `Cc1cc(NS(=O)(=O)c2ccc(N3C(=O)c4ccccc4C3=O)cc2)no1`, in data set [1], the inhibition at 15.625 µM stood at 16.2%. Further, the inhibition result in [5] is “Dose-dependent effect”. In addition, the inhibition at 125 µM in data set [2] came out at 34.1%. The “inhibition (INH)” value in data set [3] was 17.9%. Moreover, in data set [6], the viability was more than 90%.

The inhibition is the relative decrease from the control value, in per cent.

The values above are taken from ChEMBL document CHEMBL3352176, “Synthesis and evaluation of novel dapsone-thalidomide hybrids for the treatment of type 2 leprosy reactions” (Bioorg Med Chem Lett, 2014).
